High-throughput results deposited in PubChem BioAssay by several laboratories.
Shown are actives, neighbours in structure and some others; about 1.4% of the full set was active somewhere.
STAT1 blocker: STAT1 signaling inhibitors, primary screen, cell-based, HTS, luciferase reporter | NIH 3T3 STAT1-luciferase reporter, IFN-gamma, luminescence | inhibition, % at 5.5 µM | 0.35% of 200,000 active;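 active = inhibition above a set limit, the mean inhibition across all tested compounds plus 3 SD, cut at about 34% in these data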
STAT3 activator: IL-6 driven STAT3 reporter potentiators, primary screen, U3A cells, luciferase, luminescence, MLSCN library. IL-6 STAT3-luciferase reporter; 100% = signal with IL-6 EC80 alone. activation (% of control), % at 5.6 µM. 0.91% of 190,000 active;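 active = activation above the screen-wide mean of compound activation plus 3 SD, cut at about 130% in these data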
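Detection: reporter luminescence signal / Assay system: STAT1-lacking human U3A cells, STAT3 luciferase reporter / Incubation: compound pre-incubation 1 h before IL-6, then 6 h stimulation at 37 °C / Control set: IL-6-only high control / Read-out: % activation relative to IL-6 control / Probe or stimulus: Interleukin-6, 33 ng/mL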
STAT3 blocker: IL-6 driven STAT3 reporter inhibitors, primary screen, U3A cells, luciferase, luminescence, MLSCN library; IL-6 STAT3-luciferase reporter; host cell line lacks STAT1; AID 862, 2007; inhibition, % at 5.5 µM; 0.89% of 190,000 active;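 active = inhibition above the mean inhibition across all screened compounds plus 3 SD, cut at about 44% in these data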
PERK inh: block of dimerizer-induced PERK translation repression, primary screen, PERK inhibitor project, CHO PERK-DD cells, SEAP luminescence, HTS. inhibition, % at 5.6 µM. CHO PERK-DD fusion, SEAP luminescence translation reporter. 0.17% of 220,000 active. Eukaryotic translation initiation factor 2-alpha kinase 3 (Homo sapiens), Q9NZJ5;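 active = inhibition above the mean inhibition of all tested compounds plus 3 SD, set separately per screening campaign, cut at about 2.9% in these data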;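 also: PERK kinase domain activated by AP20187 dimerizer at 100 nM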
Platelet DG rel: inhibitors of platelet dense granule secretion, primary screen, cell-based, MLPCN, human platelets; human platelet-rich plasma, SFLLRN dense granule ATP release, luminescence; inhibition, %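 (compounds screened at 7.5 µM in platelet-rich plasma)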; 0.22% of 300,000 active; AID 1663, 2009;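 active = mean replicate score, as percent of positive control, at or above 50; inconclusive = mean below 50 but at least one replicate at or above 50; inactive = mean and every replicate below 50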
A number is an active result; 0 = inactive; ? = inconclusive; - = no result shown.

SMILES	STAT1 blocker	STAT3 activator	STAT3 blocker	PERK inh	Platelet DG rel
Cc1cc(C2=NNC(=NC3CC3)SC2)c(C)n1-c1ccccc1	91.0	0	104.6	0	0
NS(=O)(=O)c1ccc2nc(NC(=O)CS(=O)(=O)c3ccccc3)sc2c1	-	-	-	-	0
CC(NC(=S)NC(=O)c1ccccc1)c1ccccc1 (stereo not drawn)	-	-	-	-	0
COc1ccc(-c2nc3ccccc3s2)cc1	73	0	85	0	-
O=C(Nc1ccc(Cl)cc1)Nc1cccc(C(=O)O)c1	87.6	0	99.3	0	0
COc1ccc(C2=NN(C(=O)CSC3=NN4CCCC(=O)N=C4S3)C(c3cccc(OC)c3OC)C2)cc1 (stereo not drawn)	0	0	0	0	74.0
COc1cc(/C=C2/S/C(=N/S(=O)(=O)Cc3ccccc3)NC2=O)c([N+](=O)[O-])cc1OC	-	-	-	3.0	0
c1ccc2nc(-c3nc4ccccc4[nH]3)ccc2c1	39	0	83	0	83
COC(=O)c1ccc(NC(=O)C(=O)c2cccn2C)cc1	47	0	79	0	73
O=C(O)c1ccc(N/N=C/c2ccc3nccnc3c2)cc1	-	-	-	0	56
O=C(O)c1ccc(/C=N\Nc2ccccn2)cc1	-	-	-	-	53
Cc1nc2c(ccc3nc(NC(=O)C4CC4)sc32)s1	0	157	0	0	0
COc1ccccc1C(=O)c1cc2ccc(O)cc2oc1=O	0	0	0	0	0
C/C(=N\NC(=O)c1ccc(Cl)cc1)c1ccccn1	-	-	-	-	0
COc1ccc(COc2cccc3ccc(C)nc23)cc1F	-	-	-	-	0
CC(=O)c1ccc2c3c(cccc13)C(=O)N(CCc1ccccc1)C2=O	0	183	0	0	0
CCC(C)NC(=S)N1CCN(C)CC1 (stereo not drawn)	0	0	0	0	0
Cc1ccc(Nc2nc3c(c(=O)[nH]2)CCCC3)cc1	0	0	0	0	0
Fc1ccc(C2c3[nH]c4ccccc4c3CCN2Cc2cccn2-c2ncccn2)cc1 (stereo not drawn)	0	0	0	0	0
O=c1c2ccccc2cnn1-c1nc2ccccc2[nH]1	93.8	0	107.3	0	73.9
COc1ccc(CCNC(=O)C(=O)NCc2ccccn2)cc1	0	0	0	0	0
CCNc1nc(NCC)n2c(SC(C(=O)Nc3cc(C)ccc3OC)c3ccccc3)nnc2n1 (stereo not drawn)	0	0	0	0	0
O=C(/C=C/Nc1cccc(F)c1)c1ccco1	0	0	0	0	0
CCOC(=O)CN(Cc1sccc1C)C(=O)Nc1ccc(OC)cc1OC	0	0	0	0	0
O=C(COC(=O)CCC1CCCC1)Nc1ccccc1Sc1ccccc1	0	0	0	2.9	0
SMILES	STAT1 blocker	STAT3 activator	STAT3 blocker	PERK inh	Platelet DG rel
CC(C)Cn1c(N)c(C(=O)CSc2ncccn2)c(=O)n(C)c1=O	-	-	-	-	0
COc1cc(/C=C/[N+](=O)[O-])ccc1OCc1cccc(C(=O)O)c1	90	0	93	0	0
CNCC(=O)N1CCN(c2ncc(C(F)(F)F)cc2Cl)CC1	0	0	0	0	0
CN(C)c1ncnc2c1ncn2C1OC(CO)C(O)C1O (stereo not drawn)	62	0	44	0	0
Cc1cc(C)c2c(N)c(C(=O)Nc3nccs3)sc2n1	48	0	58	0	0
O=C(Nc1cccc(C(F)(F)F)c1)C(=O)N1CCCCC1	0	0	0	0	0
COc1ccc(-n2ncc3c(N4CCCCC4)ncnc32)cc1	72	0	107	0	0
O=C(O)c1cccc(N/N=C/c2ccc(OC(F)(F)F)cc2)c1	-	-	-	-	0
C=CCN(C(=O)CNC(=O)c1cccs1)C(C(=O)NC(C)(C)C)c1ccccc1 (stereo not drawn)	0	0	0	0	0
O=S(=O)(Nc1cc(Sc2cccc3cccnc23)c(O)c2ccccc12)c1ccc(F)cc1	0	184	0	0	0
O=C(NCCN1CCOCC1)c1ccncc1	0	0	0	0	0
CC(C)(C)c1ccc(-n2ncc3c2CCCC3NC(=O)c2cnccn2)cc1 (stereo not drawn)	-	-	-	-	0
O=C(Cc1ccccc1)N1CCCC(c2nc(-c3ccc(S(=O)(=O)N4CCCC4)cc3)no2)C1 (stereo not drawn)	0	0	0	0	0
CCOC(=O)C1CCN(CC(=O)Nc2c(C(=O)OC)[nH]c3ccccc23)CC1	0	0	0	0	0
O=C(/C=C/Nc1ccc(Br)cc1F)c1ccco1	81	0	96	0	65
CCc1ccc(-n2cc(-c3ccc(F)cc3)[n+]3c2SCCC3)cc1	0	0	0	0	0
O=C(c1ccco1)N1CCN(C(=O)c2cc(-c3ccccn3)nc3ccc(Cl)cc23)CC1	0	135	0	0	0
CC(=O)c1ccccc1OC(=O)COc1ccc([N+](=O)[O-])cc1	-	-	-	-	0
O=c1c(Cl)c(N2CCCCC2)cnn1-c1nc2ccccc2[nH]1	71.5	0	103.1	0	0
Oc1ccccc1N=Cc1sc2ccccc2c1Cl	0	135	0	0	0
NNc1nc2c(F)cccc2s1	0	152	0	0	0
Cc1occc1C(=O)N/N=C/c1ccc(N(C)C)cc1	-	-	-	0	78
Fc1ccccc1N1CCN(c2ncnc3nc[nH]c23)CC1	-	-	-	0	0
Cc1ccccc1NC(=O)C1Cc2ccccc2CN1C(=O)OCc1ccccc1 (stereo not drawn)	0	0	0	0	0
Cc1cc(NC(=O)CSc2nc(-c3cccs3)cc(C(F)(F)F)n2)no1	0	0	0	0	0
SMILES	STAT1 blocker	STAT3 activator	STAT3 blocker	PERK inh	Platelet DG rel
COc1cnc(-c2ccccn2)nc1Sc1ccc(F)cc1	0	0	0	0	0
CC(CCc1ccccc1)NC(=O)c1ccc(C(=O)NC(C)CCc2ccccc2)cc1 (stereo not drawn)	0	0	59.7	0	-
CCOc1cc(C(=O)Nc2cc(C)ccn2)cc(OCC)c1OCC	0	0	0	0	0
CCCn1c2c(c(O)c(C(=O)Nc3ccccc3)c1=O)CCCC2	0	133.2	0	0	0
O=C(Cn1cnc2ccccc2c1=O)Nc1nc2ccccc2s1	0	136	0	0	0
CCOc1ccc(-c2ccc(SC)nn2)cc1	81	0	110	0	95
CCCCOCCCNc1ncnc2c1[nH]c1ccccc12	41	0	56	0	0
Nc1ccc2nc(-c3ccc(N)c(Cl)c3)[nH]c2c1	0	0	0	0	0
O=C(CCS(=O)(=O)Cc1ccccc1)Nc1nncs1	-	-	-	-	0
COc1ccc(-n2c(C)cc(C3=NNC(=NC4CC4)SC3)c2C)cc1	62.5	0	0	0	-
Cn1nnnc1SCc1nc2scc(-c3ccccc3)c2c(=O)[nH]1	-	-	-	0	0
CCN(CC)C(=O)C(=O)N/N=C/c1cccs1	0	0	0	3.1	0
Cn1c(=O)c2c(nc(Br)n2Cc2ccccc2Cl)n(C)c1=O	0	0	0	0	0
COc1ccc2cc(/C=C/C(=O)c3ccco3)c(Cl)nc2c1	0	0	0	0	0
CCOC(=O)C1=NN(c2ccccc2)C(=O)C1	-	-	-	2.9	0
